In ChEMBL document CHEMBL1221342, “Synthesis and in vitro antitumor activity of new 4,5-dihydropyrazole derivatives” (Bioorg Med Chem, 2010):

How the values were obtained:
NCI-H460 [1] = test: Cytotoxicity against human NCI-H460 cells after 72 hrs by SRB assay; type: functional, cell-based; settings: NCI-H460, 72 h
Outline: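 NCI-H460 (ATCC) cells seeded in 96-well plates in growth medium. Scalar drug concentrations added 24 h after plating, then 72 h exposure. Surviving cells stained with sulforhodamine B, OD read at 570 nm. IC50 (50% growth inhibition) fitted from dose–response curves. Mean ± SE of at least three independent experiments.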

HCT-15 = test: Growth inhibition of human HCT15 cells after 48 hrs by SRB assay; type: functional; settings: HCT-15, 48 h; for TGI: read-out: pTGI (converted)
Outline: (§1)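 NCI 60-cell-line screen. Cells grown in RPMI1640 with 5% fetal calf serum and 2 mM L-glutamine, with inoculum density set by cell line. Preincubated 24 h, then given compound in DMSO at 10^-4 to 10^-8 M (five 10-fold steps) for 48 h continuous exposure. Growth measured by SRB protein assay. GI50, TGI and LC50 reported as –log molar.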

SF-268 = test: Growth inhibition of human SF268 cells after 48 hrs by SRB assay; type: functional; settings: SF-268, 48 h; outline: as §1
SR = test: Growth inhibition of human SR cells after 48 hrs by SRB assay; type: functional; settings: for TGI: read-out: pTGI (converted); outline: as §1
SK-MEL-5 = test: Growth inhibition of human SK-MEL-5 cells after 48 hrs by SRB assay; type: functional; settings: SK-MEL-5, 48 h; for TGI: read-out: pTGI (converted); outline: as §1
HL-60(TB) = test: Growth inhibition of human HL-60(TB) cells after 48 hrs by SRB assay; type: functional; settings: HL-60, 48 h; for TGI: read-out: pTGI (converted)
Outline: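 NCI 60-cell-line screen: cells grown in RPMI1640 with 5% fetal calf serum and 2 mM L-glutamine, preincubated 24 h, then exposed to compound in DMSO at five concentrations (10^-4 to 10^-8 M) for 48 h continuous exposure. Growth estimated by sulforhodamine B protein assay; reported as pGI50 (-log molar concentration inhibiting net cell growth by 50%).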

SK-OV-3 = test: Growth inhibition of human SKOV3 cells after 48 hrs by SRB assay; type: functional; settings: SK-OV-3, 48 h; for TGI: read-out: pTGI (converted); outline: as §1
SK-MEL-2 = test: Growth inhibition of human SK-MEL-2 cells after 48 hrs by SRB assay; type: functional; settings: SK-MEL-2, 48 h; for TGI: read-out: pTGI (converted); outline: as §1
MCF7 = test: Growth inhibition of human MCF7 cells after 48 hrs by SRB assay; type: functional; settings: MCF7, 48 h; for TGI: read-out: pTGI (converted); outline: as §1
UO-31 = test: Growth inhibition of human UO31 cells after 48 hrs by SRB assay; type: functional; settings: UO-31, 48 h; for TGI: read-out: pTGI (converted); outline: as §1
A498 = test: Growth inhibition of human A498 cells after 48 hrs by SRB assay; type: functional; settings: A498, 48 h; for TGI: read-out: pTGI (converted); outline: as §1
MDA-MB-435 = test: Growth inhibition of human MDA-MB-435 cells after 48 hrs by SRB assay; type: functional; settings: MDA-MB-435, 48 h; for TGI: read-out: pTGI (converted); outline: as §1
PC-3 = test: Growth inhibition of human PC3 cells after 48 hrs by SRB assay; type: functional; settings: PC-3, 48 h; for TGI: read-out: pTGI (converted); outline: as §1
T47D = test: Growth inhibition of human T47D cells after 48 hrs by SRB assay; type: functional; settings: for TGI: read-out: pTGI (converted); outline: as §1
TK-10 = test: Growth inhibition of human TK10 cells after 48 hrs by SRB assay; type: functional; settings: TK-10, 48 h; for TGI: read-out: pTGI (converted); outline: as §1
CCRF-CEM = test: Growth inhibition of human CCRF-CEM cells after 48 hrs by SRB assay; type: functional; settings: for TGI: read-out: pTGI (converted); outline: as §1
SW-620 = test: Growth inhibition of human SW620 cells after 48 hrs by SRB assay; type: functional; settings: SW-620, 48 h; for TGI: read-out: pTGI (converted); outline: as §1
UACC-62 = test: Growth inhibition of human UACC62 cells after 48 hrs by SRB assay; type: functional; settings: UACC-62, 48 h; for TGI: read-out: pTGI (converted); outline: as §1
KM12 = test: Growth inhibition of human KM12 cells after 48 hrs by SRB assay; type: functional; settings: KM12, 48 h; for TGI: read-out: pTGI (converted); outline: as §1
Malme-3M = test: Growth inhibition of human MALME-3M cells after 48 hrs by SRB assay; type: functional; settings: for TGI: read-out: pTGI (converted); outline: as §1
SF-539 = test: Growth inhibition of human SF539 cells after 48 hrs by SRB assay; type: functional; settings: SF-539, 48 h; for TGI: read-out: pTGI (converted); outline: as §1
DU-145 = test: Growth inhibition of human DU145 cells after 48 hrs by SRB assay; type: functional; settings: DU-145, 48 h; for TGI: read-out: pTGI (converted); outline: as §1
MOLT-4 = test: Growth inhibition of human MOLT4 cells after 48 hrs by SRB assay; type: functional; settings: MOLT-4, 48 h; for TGI: read-out: pTGI (converted); outline: as §1
SNB-75 = test: Growth inhibition of human SNB75 cells after 48 hrs by SRB assay; type: functional; settings: SNB-75, 48 h; for TGI: read-out: pTGI (converted); outline: as §1
U-251 = test: Growth inhibition of human U251 cells after 48 hrs by SRB assay; type: functional; settings: U-251, 48 h; for TGI: read-out: pTGI (converted); outline: as §1
NCI/ADR-RES = test: Growth inhibition of human NCI/ADR-RES cells after 48 hrs by SRB assay; type: functional; settings: for TGI: read-out: pTGI (converted); outline: as §1
HCT-116 = test: Growth inhibition of human HCT116 cells after 48 hrs by SRB assay; type: functional; settings: HCT-116, 48 h; for TGI: read-out: pTGI (converted); outline: as §1
OVCAR-4 = test: Growth inhibition of human OVCAR4 cells after 48 hrs by SRB assay; type: functional; settings: OVCAR-4, 48 h; for TGI: read-out: pTGI (converted); outline: as §1
EKVX = test: Growth inhibition of human EKVX cells after 48 hrs by SRB assay; type: functional; settings: for TGI: read-out: pTGI (converted); outline: as §1
[2] = Growth inhibition of human Hs 578T cells after 48 hrs by SRB assay; type: functional; settings: for TGI: read-out: pTGI (converted); outline: as §1
786-0 = test: Growth inhibition of human 786-0 cells after 48 hrs by SRB assay; type: functional; settings: 786-0, 48 h; for TGI: read-out: pTGI (converted); outline: as §1
NCI-H460 [3] = test: Growth inhibition of human NCI-H460 cells after 48 hrs by SRB assay; type: functional; settings: NCI-H460, 48 h; for TGI: read-out: pTGI (converted); outline: as §1
BT-549 = test: Growth inhibition of human BT549 cells after 48 hrs by SRB assay; type: functional; settings: BT-549, 48 h; for TGI: read-out: pTGI (converted); outline: as §1
RXF 393 = test: Growth inhibition of human RXF393 cells after 48 hrs by SRB assay; type: functional; settings: RXF 393, 48 h; outline: as §1

## CCN(CC)c1ccc(C2CC(c3cc(OC)c(OC)c(OC)c3)=NN2)cc1 (centres undefined)
NCI-H460 [1]
  IC50: 300 nM
HCT-15
  GI50: 631 nM
  TGI: > 100000 nM
SF-268
  GI50: 794 nM
SR
  GI50: 251 nM
  TGI: 1000 nM
SK-MEL-5
  GI50: 794 nM
  TGI: 3160 nM
HL-60(TB)
  GI50: 251 nM
  TGI: 2000 nM
SK-OV-3
  GI50: 501 nM
  TGI: > 100000 nM
SK-MEL-2
  GI50: 1580 nM
  TGI: > 100000 nM
MCF7
  GI50: 158 nM
  TGI: 1580 nM
UO-31
  GI50: 794 nM
  TGI: > 100000 nM
A498
  GI50: 398 nM
  TGI: 794 nM
MDA-MB-435
  GI50: 158 nM
  TGI: 316 nM
PC-3
  GI50: 316 nM
  TGI: 63100 nM
T47D
  TGI: > 100000 nM
TK-10
  GI50: 39800 nM
  TGI: > 100000 nM
CCRF-CEM
  GI50: 200 nM
  TGI: 631 nM
SW-620
  GI50: 398 nM
  TGI: > 100000 nM
UACC-62
  GI50: 398 nM
  TGI: 50100 nM
KM12
  GI50: 398 nM
  TGI: > 100000 nM
Malme-3M
  GI50: 20000 nM
  TGI: > 100000 nM
SF-539
  GI50: 316 nM
  TGI: 1260 nM
DU-145
  GI50: 398 nM
  TGI: 1580 nM
MOLT-4
  GI50: 1260 nM
  TGI: 5010 nM
SNB-75
  GI50: 200 nM
  TGI: 631 nM
U-251
  GI50: 398 nM
  TGI: > 100000 nM
NCI/ADR-RES
  GI50: 501 nM
  TGI: > 100000 nM
HCT-116
  GI50: 251 nM
  TGI: 1000 nM
OVCAR-4
  GI50: 1000 nM
  TGI: > 100000 nM
EKVX
  GI50: 398 nM
  TGI: 794 nM
[2]
  GI50: 251 nM
  TGI: 631 nM
786-0
  GI50: 158 nM
  TGI: 501 nM
NCI-H460 [3]
  GI50: 316 nM
  TGI: 12600 nM
BT-549
  GI50: 398 nM
  TGI: 5010 nM

## COc1ccc(/C=C\c2cc(OC)c(OC)c(OC)c2)cc1O [COMBRETASTATIN A4]
HCT-15
  GI50: 31.6 nM
  TGI: 10000 nM
SF-268
  GI50: 126 nM
SF-268; read-out: pTGI (converted)
  TGI: 50100 nM
SR
  GI50: 126 nM
  TGI: 79400 nM
SK-MEL-5
  GI50: 10 nM
  TGI: 10 nM
HL-60(TB)
  GI50: 31.6 nM
  TGI: 63.1 nM
SK-OV-3
  GI50: 31600 nM
  TGI: > 100000 nM
RXF 393
  GI50: 1000 nM
RXF 393; read-out: pTGI (converted)
  TGI: 79400 nM
SK-MEL-2
  GI50: 7940 nM
  TGI: 79400 nM
MCF7
  GI50: 39.8 nM
  TGI: 79400 nM
UO-31
  GI50: 200 nM
  TGI: 50100 nM
A498
  GI50: 50.1 nM
  TGI: 794 nM
MDA-MB-435
  GI50: 31.6 nM
  TGI: 79.4 nM
PC-3
  GI50: 39.8 nM
  TGI: > 100000 nM
T47D
  GI50: 50100 nM
  TGI: > 100000 nM
TK-10
  GI50: 631 nM
  TGI: 3980 nM
CCRF-CEM
  GI50: 100 nM
  TGI: 5010 nM
SW-620
  GI50: 31.6 nM
  TGI: 79400 nM
UACC-62
  GI50: 10 nM
  TGI: 63100 nM
KM12
  GI50: 50.1 nM
  TGI: 794 nM
Malme-3M
  GI50: 501 nM
  TGI: 79400 nM
SF-539
  GI50: 39.8 nM
  TGI: 200 nM
DU-145
  GI50: 10 nM
  TGI: > 100000 nM
MOLT-4
  GI50: 100 nM
  TGI: 3980 nM
SNB-75
  GI50: 794 nM
  TGI: 25100 nM
U-251
  GI50: 50.1 nM
  TGI: 12600 nM
NCI/ADR-RES
  GI50: 63.1 nM
  TGI: 398 nM
HCT-116
  GI50: 31.6 nM
  TGI: 200 nM
OVCAR-4
  GI50: 251 nM
  TGI: 79400 nM
EKVX
  GI50: 398 nM
  TGI: 79400 nM
[2]
  GI50: 158 nM
  TGI: 7940 nM
786-0
  GI50: 19.9 nM
  TGI: 25100 nM
NCI-H460 [3]
  GI50: 31.6 nM
  TGI: 63100 nM
BT-549
  GI50: 10 nM
  TGI: 2000 nM
